Values joined by “and” are separate entries in the source; they are usually repeats but may differ in a detail not shown here. Identical values can stand only once. “Also recorded” adds a separate entry of the source. Active and inactive are the calls of the source. The calls are words filed in the database; no cut-off is given here.
Columns and labels:
[1] = target: Phosphatidylinositol 4,5-bisphosphate 3-kinase catalytic subunit gamma isoform (Homo sapiens, UniProt P48736); experiment: Inhibition of full length human PI3Kgamma using PIP2 as substrate after 30 mins by TR-FRET assay
Outline: (§1)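 In vitro kinase assay run against each Class I PI3K isoform, with ATP at 2×Km steady-state concentration; IC50 values are the average of at least 2 determinations.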

[2] = Intrinsic clearance in human liver microsomes at 1 uM measured in presence of NADPH/UDPGA by UHPLC-HRMS based assay; assay type: ADME, Microsome
[3] = target: T1, Aldehyde oxidase (Homo sapiens, UniProt Q06278); experiment: Drug metabolism in human hepatocytes assessed as AO-mediated 4-(6-(2-amino-3-fluoropyridin-4-yl)-2-methyl-4-(4H-1,2,4-triazol-3-yl)-1H-benzo[d]imidazol-1-yl)-5,8-difluoroquinolin-2(1H)-one metabolite formation at 0.5 uM measured up to 250 mins by UHPLC-HRMS based assay; assay type: ADME, cell-based
T1 sequence (Q06278 whole entry): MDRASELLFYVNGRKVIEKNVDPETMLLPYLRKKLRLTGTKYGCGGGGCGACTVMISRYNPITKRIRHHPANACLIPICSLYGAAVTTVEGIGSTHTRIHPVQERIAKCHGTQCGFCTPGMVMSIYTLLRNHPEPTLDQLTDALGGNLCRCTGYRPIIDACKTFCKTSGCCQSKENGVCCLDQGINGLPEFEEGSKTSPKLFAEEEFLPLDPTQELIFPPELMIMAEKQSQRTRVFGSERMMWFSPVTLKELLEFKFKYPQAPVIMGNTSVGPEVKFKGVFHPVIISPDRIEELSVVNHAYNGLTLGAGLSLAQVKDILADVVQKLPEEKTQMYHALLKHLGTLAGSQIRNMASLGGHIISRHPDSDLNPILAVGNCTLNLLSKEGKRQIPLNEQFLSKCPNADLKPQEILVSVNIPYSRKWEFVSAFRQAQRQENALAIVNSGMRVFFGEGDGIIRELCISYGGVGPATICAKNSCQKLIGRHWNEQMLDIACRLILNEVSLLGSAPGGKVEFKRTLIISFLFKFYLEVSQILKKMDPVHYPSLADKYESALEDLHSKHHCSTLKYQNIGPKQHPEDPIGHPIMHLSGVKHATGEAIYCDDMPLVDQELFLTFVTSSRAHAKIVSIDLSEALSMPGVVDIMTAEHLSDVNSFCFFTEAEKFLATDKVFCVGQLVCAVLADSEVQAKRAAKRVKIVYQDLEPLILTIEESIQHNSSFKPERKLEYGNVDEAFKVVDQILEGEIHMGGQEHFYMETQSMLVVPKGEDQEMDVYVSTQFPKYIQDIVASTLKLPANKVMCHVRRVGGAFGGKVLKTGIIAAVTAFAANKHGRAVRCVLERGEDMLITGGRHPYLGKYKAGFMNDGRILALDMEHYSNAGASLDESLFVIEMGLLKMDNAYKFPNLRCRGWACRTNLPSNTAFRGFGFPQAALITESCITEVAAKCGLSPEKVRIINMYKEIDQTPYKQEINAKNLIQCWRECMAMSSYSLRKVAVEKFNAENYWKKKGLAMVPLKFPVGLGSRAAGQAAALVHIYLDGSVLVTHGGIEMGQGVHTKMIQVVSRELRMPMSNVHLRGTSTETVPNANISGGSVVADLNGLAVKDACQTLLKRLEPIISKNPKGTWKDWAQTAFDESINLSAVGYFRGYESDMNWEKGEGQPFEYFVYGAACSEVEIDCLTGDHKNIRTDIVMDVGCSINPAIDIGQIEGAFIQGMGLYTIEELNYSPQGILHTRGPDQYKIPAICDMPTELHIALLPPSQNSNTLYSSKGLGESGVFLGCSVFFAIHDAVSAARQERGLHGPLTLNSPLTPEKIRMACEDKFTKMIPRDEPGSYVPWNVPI

[4] = target: T1, Aldehyde oxidase; experiment: Drug metabolism in human hepatocytes assessed as AO-mediated triazole oxidation at 0.5 uM measured up to 250 mins by UHPLC-HRMS based assay; assay type: ADME, cell-based
[5] = target: T1, Aldehyde oxidase; experiment: Drug metabolism in human liver cytosol assessed as AO-mediated 4-(6-(2-amino-3-fluoropyridin-4-yl)-2-methyl-4-(4H-1,2,4-triazol-3-yl)-1H-benzo[d]imidazol-1-yl)-5,8-difluoroquinolin-2(1H)-one metabolite formation at 0.5 uM measured after 2 hrs by UHPLC-HRMS based assay; assay type: ADME, subcellular
[6] = target: Voltage-gated inwardly rectifying potassium channel KCNH2 (Homo sapiens, UniProt Q12809); experiment: Inhibition of human ERG at 25 uM
[7] = tested on: Cytochrome P450; experiment: Inhibition of human CYP450 at 25 uM; assay type: ADME, protein assay
[8] = Fraction unbound in Sprague-Dawley rat plasma; assay type: ADME, cell-free
[9] = Clearance in Sprague-Dawley rat at 1 mg/kg, iv by ESI-LC/MS/MS analysis; assay type: ADME, organism-based; settings: in vivo
[10] = Volume of distribution at steady state in Sprague-Dawley rat at 1 mg/kg, iv by ESI-LC/MS/MS analysis; assay type: ADME, organism-based; settings: in vivo, read-out: Vdss
[11] = Terminal half life in Sprague-Dawley rat at 1 mg/kg, iv by ESI-LC/MS/MS analysis; assay type: ADME, organism-based; settings: in vivo, read-out: beta t1/2 (converted)
[12] = MRT in Sprague-Dawley rat at 1 mg/kg, iv by ESI-LC/MS/MS analysis; assay type: ADME, organism-based; settings: in vivo
[13] = Oral bioavailability in Sprague-Dawley rat at 5 mg/kg by ESI-LC/MS/MS analysis; assay type: ADME, organism-based; settings: in vivo
[14] = Fraction unbound in Beagle dog plasma; assay type: ADME, cell-free, Canis lupus familiaris
[15] = Clearance in Beagle dog at 1 mg/kg, iv by ESI-LC/MS/MS analysis; assay type: ADME, organism-based, Canis lupus familiaris; settings: in vivo
[16] = Volume of distribution at steady state in Beagle dog at 1 mg/kg, iv by ESI-LC/MS/MS analysis; assay type: ADME, organism-based, Canis lupus familiaris; settings: in vivo, read-out: Vdss
[17] = Terminal half life in Beagle dog at 1 mg/kg, iv by ESI-LC/MS/MS analysis; assay type: ADME, organism-based, Canis lupus familiaris; settings: in vivo, read-out: beta t1/2 (converted)
[18] = MRT in Beagle dog at 1 mg/kg, iv by ESI-LC/MS/MS analysis; assay type: ADME, organism-based, Canis lupus familiaris; settings: in vivo
[19] = Fraction unbound in cynomolgus monkey plasma; assay type: ADME, cell-free, Macaca fascicularis
[20] = Clearance in cynomolgus monkey at 1 mg/kg, iv by ESI-LC/MS/MS analysis; assay type: ADME, organism-based, Macaca fascicularis; settings: in vivo
[21] = Volume of distribution at steady state in cynomolgus monkey at 1 mg/kg, iv by ESI-LC/MS/MS analysis; assay type: ADME, organism-based, Macaca fascicularis; settings: in vivo, read-out: Vdss
[22] = Terminal half life in cynomolgus monkey at 1 mg/kg, iv by ESI-LC/MS/MS analysis; assay type: ADME, organism-based, Macaca fascicularis; settings: in vivo, read-out: beta t1/2 (converted)
[23] = MRT in cynomolgus monkey at 1 mg/kg, iv by ESI-LC/MS/MS analysis; assay type: ADME, organism-based, Macaca fascicularis; settings: in vivo
[24] = Oral bioavailability in cynomolgus monkey at 5 mg/kg by ESI-LC/MS/MS analysis; assay type: ADME, organism-based, Macaca fascicularis; settings: in vivo
[25] = Fraction unbound in rhesus monkey plasma; assay type: ADME, cell-free, Macaca mulatta
[26] = Clearance in rhesus monkey at 1 mg/kg, iv by ESI-LC/MS/MS analysis; assay type: ADME, organism-based, Macaca mulatta; settings: in vivo
[27] = Volume of distribution at steady state in rhesus monkey at 1 mg/kg, iv by ESI-LC/MS/MS analysis; assay type: ADME, organism-based, Macaca mulatta; settings: in vivo, read-out: Vdss
[28] = Terminal half life in rhesus monkey at 1 mg/kg, iv by ESI-LC/MS/MS analysis; assay type: ADME, organism-based, Macaca mulatta; settings: in vivo, read-out: beta t1/2 (converted)
[29] = MRT in rhesus monkey at 1 mg/kg, iv by ESI-LC/MS/MS analysis; assay type: ADME, organism-based, Macaca mulatta; settings: in vivo
[30] = Permeability across apical to basolateral side in human Caco2 cells at 10 uM after 1 to 2 hrs by LC/MS/MS analysis; assay type: ADME, cell-based; settings: Caco-2, read-out: permeability
[31] = Efflux ratio of apparent permeability in human Caco2 cells at 10 uM after 1 to 2 hrs by LC/MS/MS analysis; assay type: ADME, cell-based; settings: Caco-2
[32] = Conformation stability assessed as rate constant for (P)-4-(1-(5,8-difluoroquinolin-4-yl)-2-methyl-4-(4H-1,2,4-triazol-3-yl)-1H-benzo[d]imidazol-6-yl)-3-fluoropyridin-2-amine formation at 10 mg at 120 degC by chiral SFC analysis; assay type: physicochemical
[33] = target: Phosphatidylinositol 4,5-bisphosphate 3-kinase catalytic subunit beta isoform (Homo sapiens) (UniProt P42338); experiment: Inhibition of partial length human PI3Kbeta expressed in mammalian system at 10 uM by active site-directed competition binding based KINOMEscan assay
Outline: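 Active-site-directed competition binding assay across more than 400 human kinases, with compound tested at 10 µM.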

[34] = target: PI3-kinase p110-alpha/p85-alpha (Homo sapiens, UniProt P42336); experiment: Inhibition of full length human p110alpha/p85alpha using PIP2 as substrate after 30 mins by TR-FRET assay; assay type: protein-complex assay; outline: as §1
[35] = target: PI3K p110 beta/p85 alpha (Homo sapiens, UniProt P42338); experiment: Inhibition of full length human His-tagged p110beta/p85alpha using PIP2 as substrate after 30 mins by TR-FRET assay; assay type: protein-complex assay; outline: as §1
[36] = target: PI3-kinase p110-delta/p85-alpha (Homo sapiens, UniProt O00329); experiment: Inhibition of full length human p110delta/p85alpha using PIP2 as substrate after 30 mins by TR-FRET assay; assay type: protein-complex assay; outline: as §1
PI3-kinase p110-delta/p85-alpha, sequence (P27986 whole entry): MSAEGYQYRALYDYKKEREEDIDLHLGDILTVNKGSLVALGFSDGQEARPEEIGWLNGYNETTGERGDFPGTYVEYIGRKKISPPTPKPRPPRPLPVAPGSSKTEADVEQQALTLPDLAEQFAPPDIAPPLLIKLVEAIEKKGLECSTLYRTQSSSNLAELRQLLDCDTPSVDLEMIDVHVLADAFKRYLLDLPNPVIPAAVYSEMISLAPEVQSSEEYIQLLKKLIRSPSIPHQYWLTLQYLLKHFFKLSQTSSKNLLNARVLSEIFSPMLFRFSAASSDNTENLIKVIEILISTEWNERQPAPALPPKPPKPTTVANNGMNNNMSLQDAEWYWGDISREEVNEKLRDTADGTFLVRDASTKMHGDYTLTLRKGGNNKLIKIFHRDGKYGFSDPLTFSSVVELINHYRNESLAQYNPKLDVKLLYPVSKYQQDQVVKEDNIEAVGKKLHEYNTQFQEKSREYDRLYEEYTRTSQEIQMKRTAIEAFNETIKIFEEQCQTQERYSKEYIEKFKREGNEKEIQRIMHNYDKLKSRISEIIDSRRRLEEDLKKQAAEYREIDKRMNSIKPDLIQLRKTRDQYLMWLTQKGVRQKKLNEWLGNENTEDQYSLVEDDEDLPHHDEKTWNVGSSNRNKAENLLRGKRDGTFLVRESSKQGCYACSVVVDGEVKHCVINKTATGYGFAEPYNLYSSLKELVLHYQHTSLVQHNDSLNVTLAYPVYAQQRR
PI3-kinase p110-delta/p85-alpha, sequence (O00329 whole entry): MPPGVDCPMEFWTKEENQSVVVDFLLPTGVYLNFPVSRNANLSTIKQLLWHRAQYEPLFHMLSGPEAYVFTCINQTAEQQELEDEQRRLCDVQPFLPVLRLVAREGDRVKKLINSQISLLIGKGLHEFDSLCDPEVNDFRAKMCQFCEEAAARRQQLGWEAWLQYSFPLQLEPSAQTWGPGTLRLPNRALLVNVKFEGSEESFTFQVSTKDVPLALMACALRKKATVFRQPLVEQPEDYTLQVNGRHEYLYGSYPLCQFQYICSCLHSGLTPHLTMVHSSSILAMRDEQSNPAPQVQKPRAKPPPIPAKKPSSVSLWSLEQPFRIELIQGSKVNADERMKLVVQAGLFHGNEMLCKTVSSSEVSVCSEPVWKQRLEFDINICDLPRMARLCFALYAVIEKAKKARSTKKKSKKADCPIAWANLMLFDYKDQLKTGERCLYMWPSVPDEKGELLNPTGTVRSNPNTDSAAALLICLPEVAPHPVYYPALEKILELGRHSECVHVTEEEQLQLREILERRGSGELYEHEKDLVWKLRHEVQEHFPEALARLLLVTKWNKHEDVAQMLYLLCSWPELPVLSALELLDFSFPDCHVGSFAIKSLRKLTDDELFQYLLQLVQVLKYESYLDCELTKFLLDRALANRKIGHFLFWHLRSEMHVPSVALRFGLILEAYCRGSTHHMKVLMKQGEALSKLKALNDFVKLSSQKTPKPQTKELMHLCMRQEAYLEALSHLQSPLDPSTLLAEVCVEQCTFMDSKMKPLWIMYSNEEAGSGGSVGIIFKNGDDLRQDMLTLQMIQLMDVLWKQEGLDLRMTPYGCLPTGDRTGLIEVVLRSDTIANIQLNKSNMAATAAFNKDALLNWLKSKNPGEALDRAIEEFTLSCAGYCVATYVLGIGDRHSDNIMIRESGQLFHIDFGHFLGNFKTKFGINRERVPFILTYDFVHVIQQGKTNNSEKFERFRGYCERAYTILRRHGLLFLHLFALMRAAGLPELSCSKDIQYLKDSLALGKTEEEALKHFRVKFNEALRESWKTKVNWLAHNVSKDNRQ

Phosphatidylinositol 4,5-bisphosphate 3-kinase catalytic subunit gamma isoform, sequence (P48736 whole entry, canonical isoform): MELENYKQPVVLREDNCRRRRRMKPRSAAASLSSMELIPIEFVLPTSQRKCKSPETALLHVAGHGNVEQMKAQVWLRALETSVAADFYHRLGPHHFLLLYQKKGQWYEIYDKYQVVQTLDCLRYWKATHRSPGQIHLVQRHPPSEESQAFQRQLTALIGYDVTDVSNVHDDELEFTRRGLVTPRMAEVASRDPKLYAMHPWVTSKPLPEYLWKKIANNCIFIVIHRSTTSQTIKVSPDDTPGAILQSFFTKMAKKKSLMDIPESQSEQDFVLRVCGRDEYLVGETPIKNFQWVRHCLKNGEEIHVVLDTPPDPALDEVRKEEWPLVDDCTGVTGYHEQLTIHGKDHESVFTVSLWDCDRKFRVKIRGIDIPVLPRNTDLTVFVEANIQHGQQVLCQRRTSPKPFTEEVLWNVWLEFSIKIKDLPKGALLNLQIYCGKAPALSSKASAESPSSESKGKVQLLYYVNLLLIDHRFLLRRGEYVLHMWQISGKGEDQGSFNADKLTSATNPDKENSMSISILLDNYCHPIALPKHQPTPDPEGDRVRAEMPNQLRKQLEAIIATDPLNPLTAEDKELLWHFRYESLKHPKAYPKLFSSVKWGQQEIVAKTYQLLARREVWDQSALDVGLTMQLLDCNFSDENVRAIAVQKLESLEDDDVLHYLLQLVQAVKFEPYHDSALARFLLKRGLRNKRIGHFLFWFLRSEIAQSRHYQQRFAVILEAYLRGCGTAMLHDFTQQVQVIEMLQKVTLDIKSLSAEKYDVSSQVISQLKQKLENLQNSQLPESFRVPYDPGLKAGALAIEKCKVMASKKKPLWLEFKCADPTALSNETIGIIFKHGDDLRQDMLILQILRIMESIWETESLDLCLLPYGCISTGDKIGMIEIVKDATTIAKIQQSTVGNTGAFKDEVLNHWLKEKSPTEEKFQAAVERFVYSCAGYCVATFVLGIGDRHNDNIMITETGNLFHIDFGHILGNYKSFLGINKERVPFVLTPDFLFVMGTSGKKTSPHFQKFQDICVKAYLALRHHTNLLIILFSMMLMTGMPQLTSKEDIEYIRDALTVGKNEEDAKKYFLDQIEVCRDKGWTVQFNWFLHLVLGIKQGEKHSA
PI3-kinase p110-alpha/p85-alpha, sequence (P27986 whole entry): as the sequence (P27986 whole entry) above
PI3-kinase p110-alpha/p85-alpha, sequence (P42336 whole entry): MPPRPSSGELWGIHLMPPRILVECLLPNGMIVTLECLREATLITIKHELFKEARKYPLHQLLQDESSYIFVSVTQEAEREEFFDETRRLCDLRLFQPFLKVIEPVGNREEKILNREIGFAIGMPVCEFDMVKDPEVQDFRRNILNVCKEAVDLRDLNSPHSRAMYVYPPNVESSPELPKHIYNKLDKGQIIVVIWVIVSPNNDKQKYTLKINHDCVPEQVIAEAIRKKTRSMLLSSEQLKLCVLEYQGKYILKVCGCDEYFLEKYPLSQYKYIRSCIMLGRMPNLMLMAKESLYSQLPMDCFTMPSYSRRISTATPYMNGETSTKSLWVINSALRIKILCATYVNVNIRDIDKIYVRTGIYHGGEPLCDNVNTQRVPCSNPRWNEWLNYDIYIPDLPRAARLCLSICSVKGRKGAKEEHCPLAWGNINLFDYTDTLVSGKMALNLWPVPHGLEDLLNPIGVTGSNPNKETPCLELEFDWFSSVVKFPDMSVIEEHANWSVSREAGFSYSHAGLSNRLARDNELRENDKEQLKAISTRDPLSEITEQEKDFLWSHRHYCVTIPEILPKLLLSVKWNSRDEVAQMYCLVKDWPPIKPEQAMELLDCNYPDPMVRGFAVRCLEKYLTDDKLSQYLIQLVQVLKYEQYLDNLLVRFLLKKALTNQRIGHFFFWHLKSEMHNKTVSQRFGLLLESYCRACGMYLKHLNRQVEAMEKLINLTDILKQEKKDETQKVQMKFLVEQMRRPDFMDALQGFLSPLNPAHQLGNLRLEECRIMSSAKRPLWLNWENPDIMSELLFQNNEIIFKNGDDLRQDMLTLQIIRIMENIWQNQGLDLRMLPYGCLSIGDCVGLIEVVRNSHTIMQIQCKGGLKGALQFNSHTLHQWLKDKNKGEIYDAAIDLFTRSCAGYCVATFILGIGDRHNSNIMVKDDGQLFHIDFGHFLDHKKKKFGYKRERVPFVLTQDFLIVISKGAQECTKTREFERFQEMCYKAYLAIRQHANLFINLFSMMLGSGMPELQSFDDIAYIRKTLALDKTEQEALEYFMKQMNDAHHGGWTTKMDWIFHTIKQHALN
PI3K p110 beta/p85 alpha, sequence (P27986 whole entry): as the sequence (P27986 whole entry) above
PI3K p110 beta/p85 alpha, sequence (P42338 whole entry): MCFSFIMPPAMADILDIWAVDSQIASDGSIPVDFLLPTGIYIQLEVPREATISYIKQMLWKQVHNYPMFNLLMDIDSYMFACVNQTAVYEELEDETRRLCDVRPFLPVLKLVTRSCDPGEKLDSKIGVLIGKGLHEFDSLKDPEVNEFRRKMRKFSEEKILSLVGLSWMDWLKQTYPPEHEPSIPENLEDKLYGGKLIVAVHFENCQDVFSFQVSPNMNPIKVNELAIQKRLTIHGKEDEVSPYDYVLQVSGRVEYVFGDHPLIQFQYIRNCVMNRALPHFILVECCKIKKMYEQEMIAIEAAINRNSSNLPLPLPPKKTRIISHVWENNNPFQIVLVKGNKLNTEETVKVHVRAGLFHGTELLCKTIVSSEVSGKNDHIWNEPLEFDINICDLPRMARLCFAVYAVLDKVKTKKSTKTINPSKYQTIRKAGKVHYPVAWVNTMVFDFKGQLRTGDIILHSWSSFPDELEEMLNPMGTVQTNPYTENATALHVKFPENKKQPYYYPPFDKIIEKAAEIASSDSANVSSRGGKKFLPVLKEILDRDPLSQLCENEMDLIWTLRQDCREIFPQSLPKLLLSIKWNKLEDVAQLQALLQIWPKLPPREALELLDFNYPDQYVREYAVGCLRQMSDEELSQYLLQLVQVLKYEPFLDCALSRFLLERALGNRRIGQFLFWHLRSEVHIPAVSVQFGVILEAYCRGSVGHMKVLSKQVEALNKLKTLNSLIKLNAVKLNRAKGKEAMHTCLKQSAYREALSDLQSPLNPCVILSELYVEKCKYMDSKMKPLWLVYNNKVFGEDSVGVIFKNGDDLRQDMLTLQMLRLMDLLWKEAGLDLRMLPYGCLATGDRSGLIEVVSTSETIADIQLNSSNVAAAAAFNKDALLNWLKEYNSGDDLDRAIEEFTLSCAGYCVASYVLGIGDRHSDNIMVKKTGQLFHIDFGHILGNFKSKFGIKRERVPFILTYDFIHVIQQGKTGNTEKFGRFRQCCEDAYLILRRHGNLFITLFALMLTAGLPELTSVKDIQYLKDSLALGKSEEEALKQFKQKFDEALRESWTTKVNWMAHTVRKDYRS

Cc1nc2c(-c3nnc[nH]3)cc(-c3ccnc(N)c3F)cc2n1-c1ccnc2c(F)ccc(F)c12
IC50 [1]: > 10000 nM and 4270 nM and 4160 nM | CLint scaled at 1 µM ([2]; liver microsomes, read-out: CLH (converted)): 2.5 mL/min/kg | CLH ([2]; microsomes, 1 µM): < 2 mL/min/kg | Drug metabolism [3]: Metabolite_Detected | Drug metabolism [4]: Metabolite_Detected | Stability [4]: Stable | Drug metabolism [5]: Metabolite_Notdetected; also recorded: Metabolite_Detected | inhibition (INH) [6]: Not Active | inhibition (INH) [7]: Not Active | fraction unbound [8]: 0.19 | clearance [9]: 11.3 mL/min/kg | Vd [10]: 2.68 L/kg | half-life [11]: 9.55 h | MRT [12]: 3.87 h | bioavailability [13]: 60.4% | fraction unbound [14]: 0.078 | clearance [15]: 3.67 mL/min/kg | Vd [16]: 0.89 L/kg | half-life [17]: 3.61 h | MRT [18]: 4.04 h | fraction unbound [19]: 0.062 | clearance [20]: 1.83 mL/min/kg | Vd [21]: 0.45 L/kg | half-life [22]: 5.17 h | MRT [23]: 4.3 h | bioavailability [24]: 64.2% | fraction unbound [25]: 0.072 | clearance [26]: 1.67 mL/min/kg | Vd [27]: 0.63 L/kg | half-life [28]: 6.04 h | MRT [29]: 6.2 h | Papp A→B at 10 µM [30]: 17 ×10⁻⁶ cm/s | efflux ratio at 10 µM [31]: < 1.5 | K [32]: 2.64 ×10⁻⁷ /s | inhibition [33]: Active

Nc1nccc(-c2cc(-c3nnc[nH]3)c3ncn(-c4ccnc5c(F)ccc(F)c45)c3c2)c1F
IC50 [34]: 233 nM | IC50 [35]: 11 nM | IC50 [36]: 67 nM | IC50 [1]: 440 nM
